This is an account of results in ChEMBL document CHEMBL1124409, “Preparation and biodistribution of 1-[2-(3-[125I]iodo-4-aminophenyl)ethyl]-4-[3-(trifluoromethyl) phenyl]piperazine and 1-[2-(3-[125I]iodo-4-azidophenyl)ethyl]-4-[3-(trifluoromethyl)phenyl] piperazine” (J Med Chem, 1989).

Data set [1] deals with Rattus norvegicus. Briefly: Biodistribution of the radio labelled compound (azido-[125I]-IPAPP) in rat blood after 15 min of intravenous injection. The format is ADME, organism-based. The conditions noted are these: in vivo. The method in brief:
(§1)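 Rats received the radioligand in 0.2 mL saline into the femoral vein under ether anesthesia. They were killed by cardiac excision at set times post-injection. Organs were removed and gamma-counted at about 50% efficiency. % dose/organ was calculated against diluted aliquots of the injected material. Values are the average of three rats.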

Data set [2] concerns Rattus norvegicus. Briefly: Biodistribution of the radio labelled compound (azido-[125I]-IPAPP) in rat blood after 2 min of intravenous injection. The class given is ADME, organism-based. To be noted: in vivo. The method in brief: as §1
Data set [3] concerns Rattus norvegicus. Briefly: Biodistribution of the radio labelled compound (azido-[125I]-IPAPP) in rat blood after 30 min of intravenous injection. The format is ADME, organism-based. To be noted: in vivo, 0.5 h. An outline of the steps: as §1
For data set [4], the system named is Rattus norvegicus. The experiment in a line: Biodistribution of the radio labelled compound (azido-[125I]-IPAPP) in rat brain after 15 min of intravenous injection. The format is ADME, organism-based. To be noted: in vivo. The method in brief: as §1
In data set [5] the test system is Rattus norvegicus. Briefly: Biodistribution of the radio labelled compound (azido-[125I]-IPAPP) in rat brain after 2 min of intravenous injection. To be noted: in vivo. The class given is ADME, organism-based. An outline of the steps: as §1
Data set [6] concerns Rattus norvegicus. The experiment in a line: Biodistribution of the radio labelled compound (azido-[125I]-IPAPP) in rat brain after 30 min of intravenous injection. The format is ADME, organism-based. To be noted: in vivo, 0.5 h. An outline of the steps: as §1
The test system of data set [7] is Rattus norvegicus. The experiment in a line: Biodistribution of the radio labelled compound (azido-[125I]-IPAPP) in rat heart after 15 min of intravenous injection. The format is ADME, organism-based. To be noted: in vivo. The method in brief:
as §1

The test system of data set [8] is Rattus norvegicus. Briefly: Biodistribution of the radio labelled compound (azido-[125I]-IPAPP) in rat heart after 2 min of intravenous injection. The format is ADME, organism-based. The conditions noted are these: in vivo. The method in brief: as §1
In data set [9] the test system is Rattus norvegicus. Briefly: Biodistribution of the radio labelled compound (azido-[125I]-IPAPP) in rat lungs after 2 min of intravenous injection. The conditions noted are these: in vivo. The format is ADME, organism-based, Lung. The method in brief: as §1
Data set [10] deals with Rattus norvegicus. The experiment in a line: Biodistribution of the radio labelled compound (azido-[125I]-IPAPP) in rat muscle after 15 min of intravenous injection. The format is ADME, organism-based, Muscle tissue. The conditions noted are these: in vivo. An outline of the steps: as §1
The subject of data set [11] is Rattus norvegicus. The experiment in a line: Biodistribution of the radio labelled compound (azido-[125I]-IPAPP) in rat muscle after 2 min of intravenous injection. The class given is ADME, organism-based, Muscle tissue. The conditions noted are these: in vivo. The method in brief:
as §1

Data set [12] has as its system Rattus norvegicus. The experiment in a line: Biodistribution of the radio labelled compound (azido-[125I]-IPAPP) in rat muscle after 30 min of intravenous injection. The format is ADME, organism-based, Muscle tissue. To be noted: in vivo, 0.5 h. The method in brief: as §1
Data set [13] has as its system Rattus norvegicus. The experiment in a line: Biodistribution of the radio labelled compound (azido-[125I]-IPAPP) in rat heart after 30 min of intravenous injection. To be noted: in vivo, 0.5 h. The class given is ADME, organism-based. An outline of the steps:
as §1

Data set [14] relates to Rattus norvegicus. The experiment in a line: Biodistribution of the radio labelled compound (azido-[125I]-IPAPP) in rat liver after 15 min of intravenous injection. The format is ADME, organism-based. To be noted: in vivo. An outline of the steps:
as §1

Data set [15] has as its system Rattus norvegicus. Briefly: Biodistribution of the radio labelled compound (azido-[125I]-IPAPP) in rat liver after 2 min of intravenous injection. The format is ADME, organism-based. To be noted: in vivo. The method in brief: as §1
For data set [16], the system named is Rattus norvegicus. Briefly: Biodistribution of the radio labelled compound (azido-[125I]-IPAPP) in rat lungs after 15 min of intravenous injection. The format is ADME, organism-based, Lung. The conditions noted are these: in vivo. An outline of the steps:
as §1

The subject of data set [17] is Rattus norvegicus. The experiment in a line: Biodistribution of the radio labelled compound (azido-[125I]-IPAPP) in rat liver after 30 min of intravenous injection. The format is ADME, organism-based. The conditions noted are these: in vivo, 0.5 h. The method in brief: as §1
Data set [18] relates to Rattus norvegicus. The experiment in a line: Biodistribution of the radio labelled compound (azido-[125I]-IPAPP) in rat lungs after 30 min of intravenous injection. The format is ADME, organism-based, Lung. The conditions noted are these: in vivo, 0.5 h. An outline of the steps:
as §1

The subject of data set [19] is Rattus norvegicus. Briefly: Ratio of biodistribution of the radio labelled compound ([125I]IPAPP) in rat brain to rat blood after 15 min of intravenous injection. The format is ADME, organism-based. An outline of the steps:
(§2)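 Rats, three per time point, received the radioligand in 0.2 mL saline into the femoral vein under ether anesthesia. They were killed by cardiac excision at 2, 15 or 30 min. Brain and blood were removed and gamma-counted at about 50% efficiency. Percent dose per organ was taken as tissue counts divided by diluted aliquots of the injected material.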

Data set [20] has as its system Rattus norvegicus. The experiment in a line: Ratio of biodistribution of the radio labelled compound ([125I]IPAPP) in rat brain to rat blood after 2 min of intravenous injection. The format is ADME, organism-based. An outline of the steps: as §2
Data set [21] has as its system Rattus norvegicus. The experiment in a line: Ratio of biodistribution of the radio labelled compound ([125I]IPAPP) in rat brain to rat blood after 30 min of intravenous injection. The class given is ADME, organism-based. The conditions noted are these: 0.5 h. The method in brief:
as §2

Data set [22] relates to Rattus norvegicus. The experiment in a line: Ratio of biodistribution of the radio labelled compound (azido-[125I]-IPAPP) in rat brain to rat blood after 15 min of intravenous injection. The format is ADME, organism-based.
Data set [23] relates to Rattus norvegicus. The experiment in a line: Ratio of biodistribution of the radio labelled compound (azido-[125I]-IPAPP) in rat brain to rat blood after 2 min of intravenous injection. The class given is ADME, organism-based.
Data set [24] has as its system Rattus norvegicus. Briefly: Ratio of biodistribution of the radio labelled compound (azido-[125I]-IPAPP) in rat brain to rat blood after 30 min of intravenous injection. The format is ADME, organism-based. The conditions noted are these: 0.5 h.

Consider `Nc1ccc(CCN2CCN(c3cccc(C(F)(F)F)c3)CC2)cc1I`, for which the Dose/organ in the data set on Rattus norvegicus [1] came to 2.23%; with Rattus norvegicus [2], 6.99%; in the data set on Rattus norvegicus [3], 1.96%; in the data set with Rattus norvegicus [4], 0.91%; in the data set with Rattus norvegicus [5] it was 1.68%; in the data set on Rattus norvegicus [6], 0.935%. Further, the Dose/organ was found to be 0.309% with Rattus norvegicus [7]; 2.34% with Rattus norvegicus [8]; 14.2% with Rattus norvegicus [9]; 13.6% in the data set with Rattus norvegicus [10]; 6.51% in the data set with Rattus norvegicus [11]; 11.8% in the data set with Rattus norvegicus [12]. Besides, the Dose/organ in the data set on Rattus norvegicus [13] was 0.262%; in the data set with Rattus norvegicus [14], 19.4%; with Rattus norvegicus [15] it was 13.1%; in the data set on Rattus norvegicus [16], 3.15%; with Rattus norvegicus [17], 18.9%; in the data set on Rattus norvegicus [18] it was 4.16%. Besides, the values for the Ratio in the data set on Rattus norvegicus [19], with Rattus norvegicus [20] and in the data set with Rattus norvegicus [21] were 4.92, 2.63 and 4.76, respectively.

Take `[N-]=[N+]=Nc1ccc(CCN2CCN(c3cccc(C(F)(F)F)c3)CC2)cc1I`: the Dose/organ with Rattus norvegicus [1] is 3.21%; with Rattus norvegicus [2], 9.74%; in the data set on Rattus norvegicus [3] it was 2.76%; with Rattus norvegicus [4], 0.667%; in the data set with Rattus norvegicus [5], 0.503%; in the data set on Rattus norvegicus [6], 0.75%. The Dose/organ with Rattus norvegicus [7] is given as 0.548%; with Rattus norvegicus [8] it was 1.4%; in the data set on Rattus norvegicus [9] it was 6.5%; with Rattus norvegicus [10], 16.6%; in the data set with Rattus norvegicus [11] it was 11.8%; in the data set with Rattus norvegicus [12], 14.4%. For the same molecule, the Dose/organ in the data set on Rattus norvegicus [13] is recorded as 0.372%; in the data set on Rattus norvegicus [14] it was 34.3%; in the data set with Rattus norvegicus [15], 32.5%; with Rattus norvegicus [16], 2.15%; in the data set with Rattus norvegicus [17], 28.5%; in the data set on Rattus norvegicus [18] it was 1.73%. Besides, the Ratio came to 1.99 in the data set on Rattus norvegicus [22], 0.499 with Rattus norvegicus [23] and 2.53 in the data set on Rattus norvegicus [24].
